ChEMBL document CHEMBL4828721, “Substituted dienes prepared from betulinic acid - Synthesis, cytotoxicity, mechanism of action, and pharmacological parameters” (Eur J Med Chem, 2021)
pIC50: −log10 of the molar value. The source made the active and inactive calls. No cut-off for these calls is given here.

How the values were obtained:
[1] = Apparent permeability of the compound in human Caco2 cells at pH 7.4 at 10 micromol/L measured after 2 hrs by RF-MS analysis; format: ADME, cell-based; conditions: Caco-2, pH 7.4, dose 10 µmol/L
Method in brief: (§1)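 Caco-2 and MDCK-MDR1 cells grown on polyester Transwell filters (0.4 and 1 µm pores) in DMEM pH 7.4 with 10% FBS; monolayer integrity checked by Lucifer Yellow rejection. Cells washed and pre-equilibrated 1 h in HBSS pH 7.4, then dosed with compound in HBSS pH 7.4. Incubation was 1 h for MDCK and 2 h for Caco-2. Samples lyophilized and quantified by RapidFire MS/MS with internal standard. Duplicates. Papp = (dQ/dt)/(C0·A).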

HCT-116 = assay: Cytotoxicity against human HCT-116 cells assessed as reduction in cell viability measured after 72 hrs by MTS assay; format: functional, cell-based; conditions: HCT-116, 72 h
[2] = Cytotoxicity against human HCT116 p53-null cells assessed as reduction in cell viability measured after 72 hrs by MTS assay; format: functional, cell-based
CCRF-CEM [3] = assay: Induction of apoptosis in human CCRF-CEM cells assessed as activation of caspase 9 at 5 times IC50 measured after 24 hrs by western blot analysis; format: functional, cell-based
Method in brief: (§2)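 Protein (15 µg/lane) was resolved by 10% SDS-PAGE and transferred to nitrocellulose. Blocked in 5% milk/TBST, then probed overnight at 4 °C with primary antibodies (1:1000) and HRP secondaries. Detected by ECL, with β-actin as loading control.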

[4] = Stability in human plasma assessed as parent compound remaining at 2 uM incubated for 60 mins by RF-MS analysis; format: ADME, cell-free; conditions: read-out: Stability
CCRF-CEM [5] = assay: Induction of mitotic arrest in human CCRF-CEM cells assessed as phosphorylation of histone H3 at Ser10 at 5 times IC50 measured after 24 hrs by propidium iodide staining based flow cytometry analysis (Rvb= 1.72%); format: functional
CCRF-CEM [6] = assay: Cell cycle arrest in human CCRF-CEM cells assessed as accumulation of cells at sub G1 phase at 5 times IC50 measured after 24 hrs by propidium iodide staining based flow cytometry analysis (Rvb= 2.77%); format: functional
[7] = Apparent permeability of the compound in dog MDCK-MDR1 cells at pH 7.4 at 10 micromol/L measured after 1 hr by RF-MS analysis; format: ADME, cell-based, Canis lupus familiaris; conditions: MDCK-MDR1, pH 7.4, dose 10 µmol/L; method in brief: as §1
CCRF-CEM [8] = assay: Inhibition of DNA synthesis in human CCRF-CEM cells at 5 times IC50 by BrdU incorporation assay (Rvb= 41.56%); format: functional; parameters: scale not given: the % may be the effect or the level left
CCRF-CEM [9] = assay: Induction of apoptosis in human CCRF-CEM cells assessed as activation of caspase 3 at 5 times IC50 measured after 24 hrs by western blot analysis; format: functional, cell-based; method in brief: as §2
CCRF-CEM [10] = assay: Induction of apoptosis in human CCRF-CEM cells assessed as late apoptotic cells at 5 times IC50 measured after 24 hrs by Annexin V-FITC/PI staining based flow cytometry analysis (Rvb= 1.4%); format: functional
CCRF-CEM [11] = assay: Induction of mitotic arrest in human CCRF-CEM cells assessed as phosphorylation of histone H3 at Ser10 at IC50 measured after 24 hrs by propidium iodide staining based flow cytometry analysis (Rvb= 1.72%); format: functional
[12] = Apparent permeability of the compound in dog MDCK-MDR1 cells assessed as recovery rate at pH 7.4 at 10 micromol/L measured after 1 hr by RF-MS analysis; format: ADME, cell-based, Canis lupus familiaris; conditions: MDCK-MDR1, pH 7.4, dose 10 µmol/L, read-out: Activity
CCRF-CEM [13] = assay: Induction of apoptosis in human CCRF-CEM cells assessed as late apoptotic cells at IC50 measured after 24 hrs by Annexin V-FITC/PI staining based flow cytometry analysis (Rvb= 1.4%); format: functional
[14] = Fraction bound in human plasma at 10 uM measured after 4 hrs by RF-MS based rapid equilibrium dialysis method
CCRF-CEM [15] = assay: Inhibition of DNA synthesis in human CCRF-CEM cells at IC50 by BrdU incorporation assay (Rvb= 41.56%); format: functional; parameters: scale not given: the % may be the effect or the level left
[16] = Cytotoxicity against paclitaxel resistant human K562-Tax cells assessed as reduction in cell viability measured after 72 hrs by MTS assay; format: functional, cell-based
CCRF-CEM [17] = assay: Cell cycle arrest in human CCRF-CEM cells assessed as accumulation of cells at S phase at 5 times IC50 measured after 24 hrs by propidium iodide staining based flow cytometry analysis (Rvb= 38.17%); format: functional
CCRF-CEM [18] = assay: Induction of apoptosis in human CCRF-CEM cells assessed as early apoptotic cells at 5 times IC50 measured after 24 hrs by Annexin V-FITC/PI staining based flow cytometry analysis (Rvb= 1.6%); format: functional
[19] = Microsomal stability in human liver microsomes assessed as parent compound remaining at 2 uM in the presence of NADPH measured after 30 mins by RF-MS analysis; format: ADME, Microsome; conditions: read-out: Stability
Method in brief: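 Human liver microsomes incubated with compound in the presence of NADPH cofactor to assess phase I oxidation. Intrinsic clearance was derived from the decline of the parent compound.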

[20] = Efflux ratio of apparent permeability across basolateral to apical side to apparent permeability across apical to basolateral side in human Caco2 cells at pH 7.4 at 10 micromol/L measured after 2 hrs by RF-MS analysis; format: ADME, cell-based; conditions: Caco-2, pH 7.4, dose 10 µmol/L
Method in brief: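 Efflux ratio is Papp(B→A)/Papp(A→B) from bidirectional transport across Caco-2 (2 h) or MDCK-MDR1 (1 h) monolayers. Compound was dosed in HBSS pH 7.4 and quantified by RapidFire MS/MS. Run in duplicates. ER > 2 was taken as a potential P-gp substrate.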

CCRF-CEM [21] = assay: Cell cycle arrest in human CCRF-CEM cells assessed as accumulation of cells at S phase at IC50 measured after 24 hrs by propidium iodide staining based flow cytometry analysis (Rvb= 38.17%); format: functional
K562 = assay: Cytotoxicity against human K562 cells assessed as reduction in cell viability measured after 72 hrs by MTS assay; format: functional, cell-based; conditions: K562, 72 h
BJ = assay: Cytotoxicity against human BJ cells assessed as reduction in cell viability measured after 72 hrs by MTS assay; format: cell-based
[22] = Stability in human plasma assessed as parent compound remaining at 2 uM incubated for 15 mins by RF-MS analysis; format: ADME, cell-free; conditions: read-out: Stability
CCRF-CEM [23] = assay: Cell cycle arrest in human CCRF-CEM cells assessed as accumulation of cells at G2/M phase at IC50 measured after 24 hrs by propidium iodide staining based flow cytometry analysis (Rvb= 21.62%); format: functional
CCRF-CEM [24] = assay: Induction of cell cycle arrest in human CCRF-CEM cells assessed as upregulation of p21 protein expression at 5 times IC50 measured after 24 hrs by western blot analysis; format: functional, cell-based; method in brief: as §2
CCRF-CEM [25] = assay: Induction of apoptosis in human CCRF-CEM cells assessed as activation of caspase 8 at 5 times IC50 measured after 24 hrs by western blot analysis; format: functional, cell-based; method in brief: as §2
CCRF-CEM [26] = assay: Induction of apoptosis in human CCRF-CEM cells assessed as induction of PARP cleavage at 5 times IC50 measured after 24 hrs by western blot analysis; format: functional, cell-based; method in brief: as §2
CEM-DNR = assay: Cytotoxicity against daunorubicin resistant human CEM-DNR cells assessed as reduction in cell viability measured after 72 hrs by MTS assay; format: functional, cell-based
CCRF-CEM [27] = assay: Induction of apoptosis in human CCRF-CEM cells assessed as early apoptotic cells at IC50 measured after 24 hrs by Annexin V-FITC/PI staining based flow cytometry analysis (Rvb= 1.6%); format: functional

In the case of `C=C(/C=C/c1ccc([N+](=O)[O-])cc1)[C@@H]1CC[C@]2(C(=O)O)CC[C@]3(C)[C@H](CC[C@@H]4[C@@]5(C)CC[C@H](O)C(C)(C)[C@@H]5CC[C@]43C)[C@@H]12`, the Papp at 2 h, 10 µM [1] was 0.96 ×10⁻⁶ cm/s, the pIC50 (HCT-116) was 4.73 and the pIC50 [2] was 4.80. The Activity (CCRF-CEM [3]) was “Active”, the remaining at 1 h, 2 µM [4] was 69.3% and the Activity (CCRF-CEM [5]) was 0.93%. For the same compound, the Activity (CCRF-CEM [6]) was 25.04%, the Papp at 1 h, 10 µM [7] was 0.43 ×10⁻⁶ cm/s and the Activity (CCRF-CEM [8]) was 3.06%. The Activity (CCRF-CEM [9]) was “Active”, the Activity (CCRF-CEM [10]) was 9.6% and the Activity (CCRF-CEM [11]) was 2.9%. For the same compound, the recovery at 1 h, 10 µM [12] was 56.7%, the Activity (CCRF-CEM [13]) was 4.9% and the PPB (% bound) at 4 h, 10 µM [14] was 68.1%. The Activity (CCRF-CEM [15]) was 43.17%, the pIC50 [16] was 4.63 and the Activity (CCRF-CEM [17]) was 57.61%. The Activity (CCRF-CEM [18]) was 17.6%, the remaining at 0.5 h, 2 µM [19] was 78.5% and the efflux ratio at 2 h, 10 µM [20] was 2.5. It also gave an Activity (CCRF-CEM [21]) of 28.44%, a pIC50 (K562) of 4.94 and a pIC50 (BJ) of 4.61. For the same compound, the remaining at 0.25 h, 2 µM [22] was 102%, the Activity (CCRF-CEM [23]) was 23.16% and the Activity (CCRF-CEM [24]) was “Active”. The Activity (CCRF-CEM [25]) was “inactive”, the Activity (CCRF-CEM [26]) was “Active” and the pIC50 (CEM-DNR) was 4.64. For the same compound, the Activity (CCRF-CEM [27]) was 2.4%.
`C=C(/C=C/c1cccc(Cl)c1)[C@@H]1CC[C@]2(C(=O)O)CC[C@]3(C)[C@H](CC[C@@H]4[C@@]5(C)CC[C@H](O)C(C)(C)[C@@H]5CC[C@]43C)[C@@H]12` gave a Papp at 2 h, 10 µM [1] of 17.5 ×10⁻⁶ cm/s, a pIC50 (HCT-116) of 4.79 and a pIC50 [2] of 4.82. For the same compound, the Activity (CCRF-CEM [3]) was “Active”, the remaining at 1 h, 2 µM [4] was 89.5% and the Activity (CCRF-CEM [5]) was 1.52%. It also gave an Activity (CCRF-CEM [6]) of 9.13%, a Papp at 1 h, 10 µM [7] of 22.4 ×10⁻⁶ cm/s and an Activity (CCRF-CEM [8]) of 0.4%. For the same compound, the Activity (CCRF-CEM [9]) was “Active”, the Activity (CCRF-CEM [10]) was 4.7% and the Activity (CCRF-CEM [11]) was 1.5%. For the same compound, the recovery at 1 h, 10 µM [12] was 104%, the Activity (CCRF-CEM [13]) was 4.6% and the PPB (% bound) at 4 h, 10 µM [14] was 79%. It also gave an Activity (CCRF-CEM [15]) of 35.56%, a pIC50 [16] of 4.59 and an Activity (CCRF-CEM [17]) of 37.93%. It also gave an Activity (CCRF-CEM [18]) of 5.3%, a remaining at 0.5 h, 2 µM [19] of 92.4% and an efflux ratio at 2 h, 10 µM [20] of 2.64. The Activity (CCRF-CEM [21]) was 42.75%, the pIC50 (K562) was 4.56 and the pIC50 (BJ) was < 4.30. The remaining at 0.25 h, 2 µM [22] was 92.3%, the Activity (CCRF-CEM [23]) was 14.39% and the Activity (CCRF-CEM [24]) was “Active”. For the same compound, the Activity (CCRF-CEM [25]) was “inactive”, the Activity (CCRF-CEM [26]) was “Active” and the pIC50 (CEM-DNR) was 4.59. The Activity (CCRF-CEM [27]) was 2.1%.
